# Test results as given in paper PMC4831591 (International Journal of Nanomedicine, 2016).
# Key:
# [1] = In vitro drug-release assay by dialysis; format: physicochemical; settings: 37°C, PBS pH 7.4, 48 hours, n=3
# Procedure, shortened: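 Dialysis in 2,000 Da MWCO bag against PBS pH 7.4, stirred 48 h at 37±0.5°C. Medium sampled at time points and replaced. Total drug found by methanol disruption of liposomes. Quantified by HPLC: C18 column, methanol/0.025 M KH2PO4 (11:89, pH 3 with H3PO4), 1.0 mL/min, UV 210 nm; n=3.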
# [2] = tested on: H22 tumor-bearing mice; test: In vivo antineoplastic activity in H22 tumor-bearing mice; settings: 2 mg/kg per day, days 1–9, measured on day 10, n=10
# Procedure, shortened: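 H22 cells in saline (1×10^7/mL) injected subcutaneously in right hind limb on day 0. Mice randomized to PBS control or treatment, 2 mg/kg tail vein daily on days 1–9 (n=10). Tumor volume by caliper and body weight daily. Killed day 10 and tumors excised and weighed. IRw = (1 − Wdrug/Wcontrol)×100.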
# [3] = Biodistribution study in H22 tumor-bearing mice; format: in vivo; settings: n=6; for AUC0–8 / Cmax / t½: 2 mg/kg intravenous
# Procedure, shortened: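 Subcutaneous H22 model: ascites cells from donor mice diluted in saline to 1×10^7/mL and injected into right hind limb (~0.1 mL/10 g). At ~300 mm3 tumor, mice randomized; single tail-vein 2 mg/kg; killed at 1, 2, 4, 8 h (n=6). Tumor and organs rinsed, weighed, homogenized 1:4 w/v in saline. HCl/IS/acetone extraction; FDA-validated LC-MS/MS. Noncompartmental AUC0–8, Cmax; Te = AUC target/(target+untargeted)×100.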
# [4] = tested on: H22 cells; test: In vitro cytotoxicity, MTT assay; format: cell-based, murine; settings: n=3
# Procedure, shortened: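 Log-phase H22 cells seeded at 10^4/well, grown 24 h, medium renewed. Treated at 0.8, 4, 20, 100, 500 μg/mL for 24 or 48 h; blank liposomes at matched concentrations. MTT (5 mg/mL stock in PBS) added for 4 h, formazan dissolved in DMSO, A490 read. Inhibition rate = (1 − A490 treated/A490 untreated)×100.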
smiles,measurement,setting,value
"O=C(O)[C@@H]1[C@H](C(=O)O)[C@H]2CC[C@@H]1O2 [DM-NCTD, diacid metabolite of norcantharidin]",In vitro release of DM-NCTD,[1],quickly and completely released
same,Tumor weight,[2],1.02 ± 0.3 g
same,IRw (inhibition rate on tumor weight),[2]; vs PBS control,30.14%
same,Time at which the highest concentrations were achieved in tissues and tumors,[3]; 2 mg/kg tail vein,2 h
same,AUC0–8,[3]; heart,116.98±10.63 ng⋅h/mL
same,Cmax,[3]; heart,24.08 ± 2.39 ng/mL
same,t½,[3]; heart,110 ± 15 min
same,AUC0–8,[3]; kidney,"1,283.72±66.1 ng⋅h/mL"
same,Cmax,[3]; kidney,427.14 ± 20.81 ng/mL
same,t½,[3]; kidney,56.4 ± 16.8 min
same,AUC0–8,[3]; liver,"1,481.15±51.3 ng⋅h/mL"
same,Cmax,[3]; liver,330.15 ± 13.96 ng/mL
same,t½,[3]; liver,56.4 ± 13.2 min
same,AUC0–8,[3]; lung,266.17±13.55 ng⋅h/mL
same,Cmax,[3]; lung,73.43 ± 6.17 ng/mL
same,t½,[3]; lung,90.6 ± 19.2 min
same,AUC0–8,[3]; spleen,740.09±25.16 ng⋅h/mL
same,Cmax,[3]; spleen,340.11 ± 17.74 ng/mL
same,t½,[3]; spleen,53.4 ± 1.2 min
same,AUC0–8,[3]; tumor,223.18±17.56 ng⋅h/mL
same,Cmax,[3]; tumor,54.57 ± 9.21 ng/mL
same,t½,[3]; tumor,61.2 ± 8.4 min
same,IC50 on H22 cell lines,[4]; 24 hours,39.6 ± 1.20 µg/mL
same,IC50 on H22 cell lines,[4]; 48 hours,30.0 ± 1.73 µg/mL
